Measured values taken from paper PMC2819655 (Bioorganic & medicinal chemistry, 2009).
Residue numbers refer to the chain shown, from its start. pIC50: −log10 of the molar value. Each block holds one compound with its values, some of them ahead of it.

How the values were obtained:
[1] = molecular target: T1, 26S proteasome in MDA-MB-231 cell extract (Homo sapiens, UniProt P28074); experiment: Proteasomal chymotrypsin-like activity in MDA-MB-231 cell extract; type: biochemical; conditions: for inhibition of proteasomal activity: MDA-MB-231 cell lysate with high COMT activity, 1-10 μM, 2 h, Fig. 3A; for change of proteasome inhibitory activity with COMT inhibitor DNC: lysate pre-treated with 10 μM DNC for 20 minutes, Fig. 3B
T1 sequence (P28074 60-263): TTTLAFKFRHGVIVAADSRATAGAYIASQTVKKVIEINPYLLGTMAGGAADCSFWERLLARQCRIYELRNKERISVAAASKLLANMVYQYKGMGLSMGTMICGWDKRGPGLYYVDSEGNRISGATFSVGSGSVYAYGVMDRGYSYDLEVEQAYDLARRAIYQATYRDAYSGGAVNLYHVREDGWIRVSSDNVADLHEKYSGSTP
Summary of the method: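 MDA-MB-231 cell extract (5.7 μg; lysate with high COMT activity) incubated with 20 μM Suc-LLVY-AMC in 20 mM Tris–HCl pH 7.5 with test compound at various concentrations or solvent, 2 h, 37°C. Chymotrypsin-like activity was measured by fluorescence at 355/460 nm. In the COMT-blocked arm, the extract was pre-treated 20 min with 10 μM 3,5-dinitrocatechol, then co-incubated with test compound for 2 h.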

[2] = test system: proteasome in MDA-MB-231 cells; experiment: Accumulation of ubiquitinated proteins, Western blotting; type: cell-based, human; conditions: MDA-MB-231, 50 μM, 22 hours, compared with compound 6 and Pro-EGCG (4), Fig. 6
Summary of the method: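 MDA-MB-231 cells (ATCC; RPMI 1640 with 10% FBS, penicillin/streptomycin; 37°C, 5% CO2) exposed to 50 μM test compound for 22 h. Extracted proteins were analysed by Western blot with antibodies against ubiquitinated proteins, with actin as loading reference.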

MDA-MB-231 cells = experiment: MTT assay, cell proliferation; type: cell-based, human; conditions: for inhibition of cell proliferation: MDA-MB-231, 25 to 50 μM, 24 h, MTT, Fig. 4; for cell growth inhibition compared to non-acetylated precursors 5 and 7: MDA-MB-231, Fig. 4
Summary of the method: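 MDA-MB-231 cells were grown in RPMI 1640 with 10% FBS and penicillin/streptomycin at 37°C, 5% CO2. Triplicate wells were treated with test compound (25 or 50 μM) for 24 h. The medium was aspirated, then MTT (1 mg/ml) was added for 3 h at 37°C. The formazan was dissolved in DMSO and absorbance read at 540 nm.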

[3] = molecular target: T2, purified rabbit 20S proteasome (Oryctolagus cuniculus, UniProt G1T4Q9); experiment: Inhibition of purified 20S proteasome chymotrypsin-like activity; type: biochemical; conditions: for proteasome inhibition: even at 50 μM, Fig. 2A
T2 sequence (G1T4Q9 60-263): T1 sequence (P28074 60-263) with E197D
Summary of the method: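 Purified rabbit 20S proteasome (35 ng) incubated with 20 μM Suc-LLVY-AMC in 20 mM Tris–HCl pH 7.5, with test compound at various concentrations or solvent, for 2 h at 37°C. Chymotrypsin-like activity was read as fluorogenic substrate hydrolysis at 355 nm excitation and 460 nm emission.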

cancer cell lines = conditions: a number of cancer cell lines; cited from earlier work
[4] = test system: proteasome chymotrypsin-like activity; conditions: cited from earlier work

inhibition of proteasomal activity [1]: 18-51% | change of proteasome inhibitory activity with COMT inhibitor DNC [1]: only slightly increased
SMILES: O=C(O[C@H]1Cc2ccccc2C[C@H]1OC(=O)c1cc(O)cc(O)c1)c1cc(O)cc(O)c1 [compound 7]

SMILES: CC(=O)Oc1cc(OC(C)=O)cc(C(=O)O[C@H]2Cc3ccccc3C[C@H]2OC(=O)c2cc(OC(C)=O)cc(OC(C)=O)c2)c1 [compound 8]
accumulation of ubiquitinated proteins [2]: higher levels of ubiquitinated proteins | inhibition of cell proliferation (MDA-MB-231 cells): 70-79% | cell growth inhibition compared to non-acetylated precursors 5 and 7 (MDA-MB-231 cells): more potent

SMILES: CC(=O)Oc1cc(C(=O)O[C@H]2Cc3ccccc3C[C@H]2OC(=O)c2cc(OC(C)=O)c(OC(C)=O)c(OC(C)=O)c2)cc(OC(C)=O)c1OC(C)=O [compound 6]
inhibition of cell proliferation (MDA-MB-231 cells): about 50% | cell growth inhibition compared to non-acetylated precursors 5 and 7 (MDA-MB-231 cells): more potent

proteasome inhibition [3]: not active
SMILES: O=C(O[C@H]1Cc2ccccc2C[C@H]1O)c1cc(O)c(O)c(O)c1 [compound 16]

SMILES: CC(=O)Oc1cc(OC(C)=O)c2c(c1)O[C@H](c1cc(OC(C)=O)c(OC(C)=O)c(OC(C)=O)c1)[C@H](OC(=O)c1cc(OC(C)=O)c(OC(C)=O)c(OC(C)=O)c1)C2 [compound 4, peracetate of (-)-EGCG]
growth inhibitory activity relative to EGCG (cancer cell lines): enhanced growth inhibitory activity | inhibition of cell proliferation (MDA-MB-231 cells): 0 to 32% | activity as a proteasome inhibitor [4]: not active

SMILES: O=C(O[C@@H]1Cc2c(O)cc(O)cc2O[C@@H]1c1cc(O)c(O)c(O)c1)c1cc(O)c(O)c(O)c1 [EGCG, (-)-Epigallocatechin-3-gallate, reference compound]
inhibition of proteasomal chymotryptic activity ([3]; Fig. 2): potently inhibited | pIC50 ([4]; read-out: IC50, chymotrypsin-like activity of the proteasome in vitro, in vitro): 6.71 to 7.07 | change of proteasome inhibitory activity with COMT inhibitor DNC [1]: improved

proteasome inhibition [3]: not active
SMILES: O=C(O[C@H]1Cc2ccccc2C[C@H]1O)c1cc(O)cc(O)c1 [compound 21]

inhibition of proteasomal activity [1]: 10-16% | change of proteasome inhibitory activity with COMT inhibitor DNC [1]: improved
SMILES: O=C(O[C@H]1Cc2ccccc2C[C@H]1OC(=O)c1cc(O)c(O)c(O)c1)c1cc(O)c(O)c(O)c1 [compound 5]
